Screening results from PubChem.
Sampled rows, rich in hits. Any-hit rate of the full collection: about 2.5%.
PRMT1 FP inh: PRMT1 methyltransferase inhibitors, primary screen, biochemical, fluorescence polarization. recombinant PRMT1, activity-based probe fluorescence polarization. 370,000 tested, 1.3% active. inhibition, % at 2.79 µM. Protein arginine N-methyltransferase 1 (Homo sapiens), Q99873;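 active = inhibition above about 21% made by adding two undisclosed values, limit read from the data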
Target sequence (Q99873 whole entry, looked up): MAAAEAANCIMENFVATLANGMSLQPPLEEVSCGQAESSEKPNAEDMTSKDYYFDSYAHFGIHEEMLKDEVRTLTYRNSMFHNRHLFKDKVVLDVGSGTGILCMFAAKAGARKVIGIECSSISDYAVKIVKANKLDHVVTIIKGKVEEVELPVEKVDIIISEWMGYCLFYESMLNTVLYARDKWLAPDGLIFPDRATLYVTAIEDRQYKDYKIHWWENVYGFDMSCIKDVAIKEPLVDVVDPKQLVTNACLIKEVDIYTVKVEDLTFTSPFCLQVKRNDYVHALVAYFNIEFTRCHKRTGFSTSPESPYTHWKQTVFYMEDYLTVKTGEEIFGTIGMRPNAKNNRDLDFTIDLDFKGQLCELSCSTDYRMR
PAD4 inh: human PAD4 inhibitors, primary screen, biochemical, fluorescence polarization, 1536-well format | recombinant PAD4, RCA probe fluorescence polarization | inhibition, % at 6.36 µM | 330,000 tested, 0.41% active | AID 485272, 2010;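 active = percent inhibition above a cutoff equal to the mean of all tested compounds plus 3 SD, cut at about 15% in these data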;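 note: 0% = PAD4 with RCA probe and DMSO and 100% = probe without PAD4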
GSTO1 counter: inhibitors of recombinant GSTO1, primary screen, counter-screen for RBBP9 inhibitor project, biochemical, fluorescence polarization. AID 1974, 2009. 300,000 tested, 1.1% active. Glutathione S-transferase omega-1 (Homo sapiens), P78417. inhibition, % at 5.96 µM. activity-based probe fluorescence polarization;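 active = inhibition above the campaign mean inhibition plus 3 SD, cut at about 35% in these data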;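 note: 0% = GSTO1-1 with DMSO and 100% = wells lacking GSTO1-1 enzyme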
Target sequence (P78417 whole entry, looked up): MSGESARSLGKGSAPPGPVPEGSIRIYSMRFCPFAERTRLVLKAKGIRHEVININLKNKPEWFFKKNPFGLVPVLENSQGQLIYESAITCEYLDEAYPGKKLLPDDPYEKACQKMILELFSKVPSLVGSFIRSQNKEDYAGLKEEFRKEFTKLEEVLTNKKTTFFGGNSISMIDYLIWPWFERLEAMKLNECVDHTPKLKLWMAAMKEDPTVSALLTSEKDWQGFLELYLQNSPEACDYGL
TDP2 absorb: human TDP2 enzyme inhibitors, primary screen, biochemical, epi absorbance, recombinant enzyme. Tyrosyl-DNA phosphodiesterase 2 (Homo sapiens), O95551. T5PNP hydrolysis, p-nitrophenol absorbance 415 nm. inhibition, % at 12.8 µM. 370,000 tested, 0.34% active. AID 720702, 2013;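 active = inhibition above the mean of all tested compounds plus 3 SD, set per campaign, cut at about 25% in these data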;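 note: 0% = DMSO with enzyme and 100% = buffer with substrate but no TDP2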
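System – recombinant human TDP2 · Quantity – TDP2 enzyme at 120 nM final · Doses – single concentration, 12.8 µM nominal, with 1% DMSO · Incubation – 2 h at 37 °C · Measured by – epi absorbance of p-nitrophenol freed from T5PNP by hydrolysis · Read-out – % inhibition relative to enzyme-containing and enzyme-free wells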
Fh CTSL1 inh: Fasciola hepatica cathepsin L1 inhibitors, primary screen, counter-screen for PFM18AAP inhibitor project, biochemical, QFRET, fluorogenic peptide substrate. AID 1906, 2009. inhibition, % at 5.96 µM. recombinant F. hepatica cathepsin L1, Z-Leu-Arg-MCA fluorescence. 300,000 tested, 0.49% active;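 active = inhibition above the mean of all tested compounds plus 3 SD, set per screening campaign, cut at about 17% in these data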;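 note: 0% = plate median of test compound wells and 100% = 1 µM Z-Phe-Ala-diazomethylketone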
GSTO1 inh conf: GSTO1 inhibitor hit confirmation, counter-screen for RBBP9 inhibitor project, biochemical, fluorescence polarization, triplicate; shares compounds with GSTO1 counter; recombinant GSTO1, probe fluorescence polarization; inhibition, % at 5.96 µM; 2,400 tested, 54% active; AID 2176, 2009;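 active = inhibition above the primary screen's cutoff, its mean inhibition plus 3 SD, cut at about 35% in these data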;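 note: loss of polarization as inhibitors block binding of rhodamine sulfonate ester activity probe; 0% = GSTO1 with DMSO and 100% = wells lacking GSTO1 enzyme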
Starred values were filed as active, the others as inactive; / = no result given.

SMILES | PRMT1 FP inh | PAD4 inh | GSTO1 counter | TDP2 absorb | Fh CTSL1 inh | others
CC(C)CNC(=O)c1c(N)n(Cc2ccc3c(c2)OCO3)c2nc3ccccc3nc12 | -2 | 7 | 62* | 4 | 6 | GSTO1 inh conf=1
O=C1NC(=O)C2(CCCc3ccc(N(CCCl)CCCl)cc32)N1 (centres undefined) | -2 | / | / | 1 | /
CC(=O)c1cccc(NC(=O)N2C[C@H]3C[C@@H](C2)c2cccc(=O)n2C3)c1 | 2 | -3 | 10 | -4 | -4
COC(=O)C1=C(c2cc3ccccc3s2)C[C@@H]2CC[C@H]1N2C(=O)NCc1ccc(F)cc1 | -1 | 4 | -1 | 1 | 1
CN1/C(=C\C=C2C(=O)NC(=O)NC2=O)C(C)(C)c2ccccc21 | -51 | -1 | -2 | -2 | 20*
C[C@]12CC[C@@H]3c4ccc(O)c(O)c4CC[C@H]3[C@@H]1CC[C@@H]2O | 35* | 1 | 61* | -20 | -4 | GSTO1 inh conf=8
C=Cc1cc(OC)c2c(c1)c(=O)oc1c2cc(OC)c2c(O)ccc(C3OC(C)C(O)C(C)(O)C3O)c21 (centres undefined) | 2 | / | / | 13 | /
C[C@H](NC(=O)N1C[C@H]2C[C@@H](C1)c1cccc(=O)n1C2)C(=O)Nc1cccc(F)c1 | -5 | 2 | -3 | 6 | -1
CC(=NCCC1=CCCCC1)c1c(O)[nH]c(=O)[nH]c1=O | 0 | 7 | 4 | -4 | 2
C=C1C(=O)C(C)=C2C(=O)N3Cc4[nH]c5ccccc5c4CC3(C(=O)OC)C12 (centres undefined) | 11 | / | / | 7 | /
CCCN1CCc2cccc3c2[C@H]1Cc1ccc(O)c(O)c1-3 | / | 4 | 93* | / | 9 | GSTO1 inh conf=9
O=C1C(c2ccccc2)=C(N2CC2)c2ccccc21 | 0 | -3 | 41* | -6 | 1 | GSTO1 inh conf=33
COc1cc(C2c3cc4c(cc3CC3COC(=O)C32)OCO4)cc(OC)c1OC (centres undefined) | 22* | -2 | / | 4 | /
O=C(CN1CCCC1=O)Nc1ccccc1 | -1 | -3 | 5 | -10 | 1
CCc1ccc(N2C(=O)NC(=O)/C(=C\c3cccn3CCOc3ccc(C(C)C)cc3)C2=O)cc1 | 0 | -2 | -2 | 8 | 0
Cc1cc(/C=C2\C(=O)NC(=O)N(Cc3ccccc3Cl)C2=O)c(C)n1-c1ccc(C(=O)O)cc1 | 12 | -13 | -4 | 5 | -3
O=C(CNCc1c(F)cccc1F)N1CCC2(CC1)OCCO2 | -6 | / | / | -4 | /
CC(=O)C1C2c3ccccc3OC1(C)N=c1s/c(=C/c3cn(C)nc3C)c(=O)n12 (centres undefined) | -1 | 3 | -7 | 22 | 34*
O=[N+]([O-])c1ccc(O)c([N+](=O)[O-])c1 | -3 | 1 | 3 | -11 | 5
CCCNC(=O)c1c(N)n(Cc2ccc3c(c2)OCO3)c2nc3ccccc3nc12 | / | -7 | 16 | / | -1
C[n+]1c2ccccc2nc2ccc(NCCO)cc21 | 11 | 84* | 69* | 19 | 38* | GSTO1 inh conf=46*
N=c1sccn1Cc1ccc(Cl)cc1Cl | 0 | 0 | 75* | 12 | -3 | GSTO1 inh conf=7
CCOP(=S)(NN(Cc1ccccc1)C(=O)c1ccccc1)OCC | -1 | 0 | 3 | -6 | -1
CC(C)CN(CC(C)C)c1ccc(C=C2C(=O)NC(=S)NC2=O)cc1[N+](=O)[O-] | 17 | -5 | 42* | 0 | 0 | GSTO1 inh conf=27
CC1CCCCC12C(=O)NC(=O)NC2=O (centres undefined) | -10 | / | / | 0 | /
SMILES | PRMT1 FP inh | PAD4 inh | GSTO1 counter | TDP2 absorb | Fh CTSL1 inh | others
CCCCN1CCN(C(=O)COc2cc(=O)n(C)c3ccccc23)CC1 | -1 | / | / | 0 | /
C[C@H](NC(=O)OCc1ccccc1)C(=O)NC(Cc1ccccc1)P(=O)(Oc1ccccc1)Oc1ccccc1 (some centres undefined) | -1 | / | / | -9 | /
O=C1C(=O)c2cccc3cccc1c23 | 0 | -7 | 38* | 6 | 13
Cc1cc(OCC(=O)N2CCC(C(=O)O)(c3ccccc3)CC2)c2c(C)c(C)c(=O)oc2c1 | 7 | 1 | 1 | 1 | 18*
Cn1c(O)c(C2=NN(C(=O)CCl)C(c3ccccc3)C2)c(=O)n(C)c1=O (centres undefined) | -1 | 4 | 102* | 12 | 0 | GSTO1 inh conf=98*
CC(C)CNC(=O)c1c(N)n(Cc2ccco2)c2nc3ccccc3nc12 | 40* | -31 | 42* | -2 | 0 | GSTO1 inh conf=-1
CCN1C(=O)/C(=C/c2ccc3c(c2)CCN3CCCCl)C(=O)NC1=S | 11 | -5 | 56* | -1 | 5 | GSTO1 inh conf=70*
CCN1CCN(C(=O)COc2ccc3oc4c(c3c2)CCCC4)CC1 | -8 | 0 | / | -21 | /
CN1/C(=C\C=C\C2=[N+](C)c3ccc4ccccc4c3C2(C)C)C(C)(C)c2ccccc21 | / | 119* | -124 | / | 4
CCCCOC1OCN(C2CCCCC2)CC1(C)C (centres undefined) | -1 | / | / | 2 | /
O=C1CC2OCC=C3CN4CCC56c7cc([N+](=O)[O-])ccc7N1C5C2C3CC46 (centres undefined) | 0 | -2 | 5 | 7 | 4
O=C(CN1C(=O)[C@@H](Cc2ccc(O)cc2)N=C(c2ccccc2)c2ccccc21)NC1CCCCC1 | -1 | / | / | 1 | /
Cc1cc(NC(=O)COC(=O)c2c(C)nn(Cc3ccccc3)c2C)no1 | -3 | -4 | 4 | -1 | -5
C=CCCC1(C2=CCCCC2)C(=O)NC(=O)NC1=O | -4 | / | / | 2 | /
CC(C)(C)N1C(=O)NC(=O)/C(=C\c2ccc3c(c2)CCN3CCCCl)C1=O | 3 | 1 | 38* | 19 | 1 | GSTO1 inh conf=66*
CN1C(=O)C(=Cc2ccccc2Oc2ccc(Cl)cc2)C(=O)N(C)C1=O | 21* | -3 | 11 | 9 | -1
Cc1cc(NC(=O)CCl)no1 | 0 | 2 | 87* | -4 | 6 | GSTO1 inh conf=98*
CCC(C)/C=C(C)/C=C/C1=CC2=C(Cl)C(=O)C(C)(OC(C)=O)C(=O)C2=CO1 (centres undefined) | / | -2 | 43* | / | 21* | GSTO1 inh conf=40*
CCCNC(=O)c1c(N)n(Cc2ccco2)c2nc3ccccc3nc12 | / | -15 | 17 | / | 7
COc1cc(O)c(C(=O)O)c(-c2cc(O)c(O)cc2C)c1 | 67* | 1 | 64* | -10 | -1 | GSTO1 inh conf=23
CN(C)C1C(=O)C(C(N)=O)=C(O)C2(O)C(=O)C3=C(O)c4c(O)cccc4C(C)(O)C3C(O)C12 (centres undefined) | 49* | -3 | 68* | 11 | 4 | GSTO1 inh conf=42*
